The source made the active and inactive calls. The rule behind the calls is not given here.

Usually IC50 stands for the concentration needed to halve the response being measured.

The test system of the first assay is Plasmodium falciparum. Put plainly: Anti-malarial activity against intraerythrocytic ring stage culture of chloroquine-sensitive Plasmodium falciparum 3D7 after 48 hrs by lactate dehydrogenase assay. The conditions noted are these: 3D7, 48 h. The assay is classed as functional, organism-based. The method, boiled down:
(§1)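 Sorbitol-synchronised ring-stage parasites at 2% haematocrit and 1% parasitaemia, kept at 37 °C in 1% O2/3% CO2/96% N2, were given five-fold drug dilutions from 100 mM DMSO stocks for 48 h. Growth reference wells had no drug, and 0% wells had artemether at 100 nM. LDH was read with Malstat/APAD plus NBT/PES (1 h, dark, room temperature, A650). IC50 came from log dose–response curves of mean growth, n ≥ 6.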
Turning to `COC[C@H]1Cc2c(n(C)c3ccccc23)[C@@H]2CCCC(=O)N12`, inhibition was half-maximal at 41 µM (IC50). This lies in the double-digit micromolar range.

For the compound `C=CCOC[C@H]1Cc2c(n(Cc3ccccc3)c3ccccc23)[C@@H]2CCCC(=O)N12`, the IC50 is 1.7 µM.

As for `COC[C@H]1Cc2c(n(Cc3ccccc3)c3ccccc23)[C@@H]2CCCC(=O)N12`, the IC50 is 2.3 µM. This IC50 and that of the compound before are within 1.5-fold of each other.

A further assay concerns Plasmodium falciparum. Put plainly: Anti-malarial activity against intraerythrocytic ring stage culture of chloroquine-resistant Plasmodium falciparum Dd2 after 48 hrs by lactate dehydrogenase assay. The assay is classed as functional, organism-based. The following applies: Dd2, 48 h. The method in brief: as §1
The compound `C=CCOC[C@@H]1Cc2c(n(Cc3ccccc3)c3ccccc23)[C@H]2CCCC(=O)N12` displayed an IC50 of 35 µM.

In the case of `C=CCOC[C@H]1Cc2c(n(Cc3ccccc3)c3ccccc23)[C@@H]2C[C@@H](C=C)CC(=O)N12`, half-maximal inhibition (IC50) required 1.1 µM.

With `O=C1CCC[C@H]2c3[nH]c4ccccc4c3C[C@H](CO)N12`, inhibition was half-maximal at 56 µM (IC50).

The compound `COC[C@H]1Cc2c(n(C)c3ccccc23)[C@@H]2CCCC(=O)N12` showed an IC50 of 29 µM.

As to `C=CCn1c2c(c3ccccc31)C[C@H](CO)N1C(=O)CCC[C@@H]21`, it took 41 µM to reach half-maximal inhibition (IC50). The IC50 values of the last two compounds are within 1.5-fold of each other.

`O=C1CCC[C@H]2c3c(c4ccccc4n3Cc3ccccc3)C[C@H](COCc3ccccc3)N12` had an IC50 of 3.5 µM.

`C=C[C@@H]1CC(=O)N2[C@H](COCc3ccccc3)Cc3c(n(Cc4ccccc4)c4ccccc34)[C@H]2C1`: half-maximal inhibition (IC50) required 20 µM.

In the case of `C=CCOC[C@H]1Cc2c(n(CC3CCCCC3)c3ccccc23)[C@@H]2CCCC(=O)N12`, the IC50 was determined as 9 µM.

`C=CCOC[C@H]1Cc2c(n(Cc3ccncc3)c3ccccc23)[C@@H]2CCCC(=O)N12` registered an IC50 of 2.1 µM.

The compound `O=C1CCC[C@H]2c3c(c4ccccc4n3Cc3ccccc3)C[C@H](CO)N12` gave an IC50 of 5 µM. Compared with the last compound, the IC50 is about 2.4-fold higher.

Compound `C=CCOC[C@H]1Cc2c(n(CC3CCC3)c3ccccc23)[C@@H]2CCCC(=O)N12` returned an IC50 of 7 µM.

Consider `COC[C@H]1Cc2c(n(Cc3ccccc3)c3ccccc23)[C@@H]2CCCCN12`, for which the IC50 amounted to 3.3 µM.

Compound `O=C1C=CC[C@H]2c3c(c4ccccc4n3Cc3ccccc3)C[C@H](COCc3ccccc3)N12` had an IC50 of 3.6 µM.

`C=CCOC[C@H]1Cc2c(n(CC=C)c3ccccc23)[C@@H]2CCCC(=O)N12` came in with an IC50 of 13 µM.

As to `C=CCOC[C@@H]1Cc2c(n(CC=C)c3ccccc23)[C@H]2CCCC(=O)N12`, half-maximal inhibition (IC50) required 16 µM. The IC50 values of the last two compounds are within 1.5-fold of each other.

Take `COC[C@@H]1Cc2c(n(C)c3ccccc23)[C@H]2CCCC(=O)N12`: 30 µM corresponded to half-maximal inhibition (IC50).

The compound `O=C1CCC[C@@H]2c3[nH]c4ccccc4c3C[C@@H](CO)N12` registered an IC50 of 71 µM. Compared with the last compound, the IC50 is about 2.4-fold higher.

`COC[C@@H]1Cc2c(n(Cc3ccccc3)c3ccccc23)[C@H]2CCCC(=O)N12` came in with an IC50 of 32 µM. Against the preceding compound, the IC50 is about 2.2-fold lower.

As to `C=CCOC[C@H]1Cc2c(n(Cc3ccccc3)c3ccccc23)[C@@H]2CC=CC(=O)N12`, the IC50 came to 1.7 µM.

On to `O=C1CCC[C@@H]2c3c(c4ccccc4n3Cc3ccccc3)C[C@@H](COCc3ccccc3)N12`, for which 12 µM corresponded to half-maximal inhibition (IC50).

`CCCOC[C@H]1Cc2c(n(Cc3ccccc3)c3ccccc23)[C@@H]2CCCC(=O)N12`: the IC50 was 2.8 µM.

For `C=CCOC[C@H]1Cc2c(n(Cc3ccccc3)c3ccccc23)[C@@H]2CCCC(=O)N12`, it took 1.3 µM to reach half-maximal inhibition (IC50). This IC50 is about 2.2-fold lower than that of the compound before.

In the case of `O=C1CCC[C@H]2c3c(c4ccccc4n3Cc3ccccc3)C[C@H](COCC3CCCCC3)N12`, the IC50 was found to be 19 µM.

The compound `COC[C@H]1Cc2c(n(Cc3ccccc3)c3ccccc23)[C@@H]2CCCC(=O)N12` yielded an IC50 of 1.3 µM.

`C=C[C@H]1CC(=O)N2[C@@H](COCc3ccccc3)Cc3c(n(Cc4ccccc4)c4ccccc34)[C@@H]2C1`: the IC50 is 13 µM.

The compound `C=CCOC[C@H]1Cc2c(n(Cc3ccccc3)c3ccccc23)[C@@H]2CCCCN12` displayed an IC50 of 1.5 µM.

The next assay concerns Plasmodium falciparum. Put plainly: Anti-malarial activity against Plasmodium falciparum trophozoites assessed as induction of morphological changes at 5 uM. The assay is classed as functional, organism-based.
Details: not given
With `C=CCOC[C@H]1Cc2c(n(Cc3ccccc3)c3ccccc23)[C@@H]2C[C@@H](C=C)CC(=O)N12`, the outcome was Active.

Turning to `O=C1CCC[C@H]2c3c(c4ccccc4n3Cc3ccccc3)C[C@H](COCc3ccccc3)N12`, the outcome was Active.

The values above are taken from ChEMBL document CHEMBL1949634, “Synthesis and evaluation of a novel series of indoloisoquinolines as small molecule anti-malarial leads” (Bioorg Med Chem Lett, 2012).
